Compound activity deposited in PubChem by several laboratories.
VIM-2 inhibitor: inhibitors of Pseudomonas aeruginosa VIM-2 metallo-beta-lactamase; purified VIM-2, nitrocefin hydrolysis, epi-absorbance fluorescence; inhibition, % at 5.6 µM; 290,000 compounds, 0.89% hits; AID 1527;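 active means inhibition above the mean of all tested compounds plus 3 SD, cutoff set per screening run, cut at about 7.5% in these data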;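 further: red hydrolysis product quenches plate fluorescence so inhibitors raise well fluorescence; 0% = enzyme with DMSO and 100% = DMSO without enzyme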
RanGTP-Impb inh: disruptors of Ran-importin-beta complex formation – biochemical, FRET, CFP-Ran, YFP-importin-beta, homogeneous, primary screen; 300,000 compounds, 1.1% hits; inhibition, % (test concentration not listed); cell-free CFP-Ran/YFP-importin-beta FRET ratio; AID 2216;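 active means more than half of the replicate wells show a fall in the fluorescence ratio signal beyond about 16%, limit read from the data, passing the limit was not always enough; inconclusive means exactly half of the replicate wells pass the set limit; inactive means fewer than half of replicates pass the limit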;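 further: 0% = DMSO wells and 100% = Ran loaded with GDP instead of GTP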
Runt-CBFb FRET: blocks binding of human RUNX1 Runt domain to CBFb. Q01196+Q13951. Cerulean-Runt/Venus-CBFb FRET ratio 530/480, 1 h. inhibition, % at 20 µM. 220,000 compounds, 0.46% hits;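 active means inhibition over about 50% at 20 µM in the single-dose screen, limit read from the data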;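 further: 0% = DMSO wells and 100% = excess unlabeled CBFb competitor control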
Target sequence (Q01196 whole entry, looked up, the tested form may be a part): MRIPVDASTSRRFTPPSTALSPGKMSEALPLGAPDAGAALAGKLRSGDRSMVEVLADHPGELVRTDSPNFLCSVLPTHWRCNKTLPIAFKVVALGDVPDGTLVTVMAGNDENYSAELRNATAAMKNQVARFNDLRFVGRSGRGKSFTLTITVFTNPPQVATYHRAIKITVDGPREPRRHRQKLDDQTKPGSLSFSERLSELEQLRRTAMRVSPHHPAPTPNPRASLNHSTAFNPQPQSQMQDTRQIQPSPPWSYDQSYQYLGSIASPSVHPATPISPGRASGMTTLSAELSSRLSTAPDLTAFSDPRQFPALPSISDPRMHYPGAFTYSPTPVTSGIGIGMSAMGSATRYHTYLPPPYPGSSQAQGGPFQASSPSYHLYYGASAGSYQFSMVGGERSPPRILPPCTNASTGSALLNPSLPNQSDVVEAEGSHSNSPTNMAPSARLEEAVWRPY
Target sequence (Q13951 whole entry, looked up, the tested form may be a part): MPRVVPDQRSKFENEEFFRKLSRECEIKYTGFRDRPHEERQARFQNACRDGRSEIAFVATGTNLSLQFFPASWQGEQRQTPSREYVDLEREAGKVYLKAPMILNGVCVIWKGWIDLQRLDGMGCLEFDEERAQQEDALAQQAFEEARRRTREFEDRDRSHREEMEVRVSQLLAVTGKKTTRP
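Measured by: fluorescence energy transfer, 422 nm excitation, 530/480 nm emission; test system: Cerulean-tagged RUNX1 Runt domain (FRET donor) fusion protein; buffer or medium: Tris pH 7.5 buffer with BSA; compound: one dose, 20 µM compound, 1% DMSO; times: two 1 h room-temperature incubations shielded from light; benchmarks: unlabeled CBFb 5 µM, positive control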
Runt-SMMHC FRET: Runt domain-CBFb-SMMHC interaction inhibition. Q01196+Q13951. Cerulean-Runt/Venus-CBFb-SMMHC FRET ratio 530/480, 1 h. inhibition, % at 20 µM. 220,000 compounds, 0.74% hits. AID 1434;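 active means mean inhibition across duplicate retests at 20 µM reaching about 50%, limit read from the data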;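 further: 0% = DMSO wells and 100% = wells with excess untagged CBFb-SMMHC; inhibitors lower the FRET ratio by blocking Runt binding to CBFb-SMMHC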
IMP-1 inh: inhibitors of Pseudomonas aeruginosa IMP-1 metallo-beta-lactamase | inhibition, % at 5.6 µM | purified IMP-1, nitrocefin hydrolysis, epi-absorbance fluorescence | 290,000 compounds, 0.45% hits;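 active means inhibition above the mean plus 3 SD of all compounds in the same screening run, cut at about 4.5% in these data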;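 further: 0% = IMP-1 with DMSO and 100% = DMSO wells lacking enzyme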
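System – purified recombinant IMP-1 beta-lactamase · Input – IMP-1 dispensed at 0.2 nM · Timing – 15 min preincubation plus 25 min reaction at 25 °C · Signal – Epi-absorbance fluorescence, 480 nm excitation, 530 nm emission · Measure – percent IMP-1 inhibition derived from blank-referenced optical density · Controls – Enzyme-plus-DMSO low control, enzyme-free DMSO high control · Replication – singlicate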
* hit, by the source's call. In the library only some 2.6% were active in any assay of this set; here they are far more common.

Screening CC(=O)Nc1ccc(S(=O)(=O)N2CCC(N3CCCCCC3)CC2)cc1 returned VIM-2 inhibitor -2, RanGTP-Impb inh -2 and IMP-1 inh -5.
For COc1ccccc1N1CCN(CC(=O)Nc2nc(C)c(C(=O)N(C)C)s2)CC1 the results were VIM-2 inhibitor -1, RanGTP-Impb inh -2 and IMP-1 inh -4.
`O=C(NCc1ccc(Cl)cc1)C1CCN(S(=O)(=O)c2cccnc2)CC1` gave VIM-2 inhibitor -3, RanGTP-Impb inh 1 and IMP-1 inh -2.
Cc1cccn2c(=O)c3cc(C#N)c(=NC(=O)c4ccco4)n(Cc4ccco4)c3nc12 was read as VIM-2 inhibitor 2, RanGTP-Impb inh 120*, Runt-CBFb FRET 10, Runt-SMMHC FRET 88* and IMP-1 inh 2.
Screening Cc1cc(C)n(CC(=O)NC2CCCc3c2cnn3-c2ccc(C)c(C)c2)n1 (stereo not drawn) returned VIM-2 inhibitor -2, RanGTP-Impb inh 3 and IMP-1 inh -1.
Screening CCCc1cc(NCCCO)n2c(nc3ccccc32)c1C#N returned VIM-2 inhibitor 10*, RanGTP-Impb inh 30*, Runt-CBFb FRET 15, Runt-SMMHC FRET 38 and IMP-1 inh 0.
N#CC1=C(N)C(C#N)(C#N)C(c2ccncc2)C2CN(C(=O)OCc3ccccc3)CC=C12 (stereo not drawn) was read as VIM-2 inhibitor 0, RanGTP-Impb inh 14, Runt-CBFb FRET 15, Runt-SMMHC FRET 22 and IMP-1 inh 2.
For O=C1CNC(=S)N1C(CO)c1ccccc1 (stereo not drawn) the results were VIM-2 inhibitor -1, RanGTP-Impb inh 0 and IMP-1 inh -1.
`COc1cccc(/C=N/N(C)C2=NS(=O)(=O)c3ccccc32)c1O` gave VIM-2 inhibitor 9.5*, RanGTP-Impb inh 0 and IMP-1 inh -2.
COc1ccc(CNC(=O)C2CC(C)=CCC2C(=O)O)cc1 (stereo not drawn) was read as VIM-2 inhibitor -1, RanGTP-Impb inh 2 and IMP-1 inh -4.
Cc1ccc(NC(=O)N(CCCN2CCOCC2)Cc2cc3cc4c(cc3[nH]c2=O)OCO4)cc1 was read as VIM-2 inhibitor 0, RanGTP-Impb inh -13, Runt-CBFb FRET -25, Runt-SMMHC FRET -32 and IMP-1 inh -4.
CCCC(=O)N1CCCC(C(=O)c2cccc(OC(C)C)c2)C1 (stereo not drawn) was read as VIM-2 inhibitor -3, RanGTP-Impb inh -1 and IMP-1 inh -3.
`c1ccc(-c2ccc3ccccc3n2)cc1` gave RanGTP-Impb inh 0.
Cc1ccc(OCCC(=O)Nc2ccc(S(=O)(=O)Nc3cc(C)nc(C)n3)cc2)cc1 was read as RanGTP-Impb inh 20*.
NC(=O)CCn1c(C(=O)c2cc(Cl)c(N)c(Cl)c2)c2ccccc2[n+]1[O-] was read as VIM-2 inhibitor 7.8*, RanGTP-Impb inh 0 and IMP-1 inh -4.
Screening NC(=O)c1cc([N+](=O)[O-])ccc1N1CCN(Cc2ccccc2)CC1 returned VIM-2 inhibitor 0, RanGTP-Impb inh 5 and IMP-1 inh 2.
Cc1nc2ccccc2c2oc(C(=O)N3CCN(C(=O)c4ccco4)CC3)cc12 was read as VIM-2 inhibitor 8.8*, RanGTP-Impb inh 0, Runt-CBFb FRET 0, Runt-SMMHC FRET -6 and IMP-1 inh -3.
CCOC(=O)C1CN(S(=O)(=O)c2ccc(C)cc2)c2ccccc2O1 (stereo not drawn) was read as VIM-2 inhibitor 1, RanGTP-Impb inh 6 and IMP-1 inh 0.
Screening Cc1c(OC(C)C(=O)NCCCN2CCOCC2)ccc2c3c(c(=O)oc12)CCCC3 (stereo not drawn) returned VIM-2 inhibitor 11*, RanGTP-Impb inh 5 and IMP-1 inh -1.
COc1ccc(-c2c(C#N)c(N)nc3c2CCC3)cc1 was read as VIM-2 inhibitor 0, RanGTP-Impb inh -6, Runt-CBFb FRET 45, Runt-SMMHC FRET 97* and IMP-1 inh -2.
For COCCCn1c(C(=O)N2CCOCC2)cc2c(=O)n3ccccc3nc21 the results were VIM-2 inhibitor 0, RanGTP-Impb inh 0 and IMP-1 inh 42*.
